Source: PubChem
The list is not random: actives were taken first. Their share in the collection is about 0.7%.
CaV13 ICDI inh: Disruptors of the CACNA1D IQ motif to Ca2+-dependent inactivation inhibitor domain association, primary screening, Förster resonance energy transfer in intact living …; HEK cells, CFP/YFP FRET ICDI-IQ, plate reader, 10 min; percent FRET-ratio fall versus neutral wells; inhibition, % at 12.3 µM; hit rate 0.098% among 340,000; AID 743397;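 active means mean replicate inhibition of at least 30% and at least 1% of replicates passing that level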;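 further: 0% = median of the neutral control wells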
GC-B act: GC-B (human) receptor activation; hit rate 0.11% among 370,000; HEK293-GC-B cells, CNP EC30, cGMP TR-FRET; 0% at EC30 CNP, 100% saturating CNP; P20594; activation, % at 10 µM;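 active means activation at 10 µM reaching about 35% in either raw or pattern-adjusted values, limit read from the data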
Vif imaging: HIV Vif inhibition; HEK293T cells, Vif self-association by quenched fluorescence, imaging, 24 h; inhibition, % at 7.49 µM; hit rate 0.35% among 340,000; AID 602346; in the data active means inhibition above about 50%, passing the limit was not always enough
N-glyco inh: blocks N-linked glycosylation in D54 reporter cells | D54 ERlucT glycosylation luciferase reporter, 24 h; percent of 100 nM tunicamycin response | reporter increase, % at 12.5 µM | hit rate 0.23% among 360,000 | AID 588692;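 active means mean luciferase reporter signal, scaled so untreated is 0 and the glycosylation-blocking control 100, at or above a set limit in every replicate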;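 further: luciferase carries N-glycosylation sites so blocking glycosylation raises the light; 0% = median of neutral control wells and 100% = median of 100 nM tunicamycin wells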
XiGFP reactiv: X-chromosome reactivation activator | XiGFP mouse fibroblasts, % GFP-positive cells imaging, 3 d; cells co-treated with 5-aza-dC sensitizer; scaled so ellipticine positive control = 100% | activation, % at 7.58 µM | hit rate 0.055% among 360,000 | AID 743238;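 active means mean normalized replicate activation at least 10% and every replicate at or above 10%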;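 further: 0% = median of on-plate neutral control wells and 100% = ellipticine 6 µM median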
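Assay system – SV40-immortalized XiGFP fibroblast cells, line 68-5-11 · Buffer or medium – DMEM supplemented with 5-aza-dC as sensitizing agent · Dosing – one concentration, pinned · Benchmarks – positive control ellipticine, 6 µM final · Times – 3 days compound exposure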
NPR1 activator: GC-A (human) enzyme activation | P16066 | HEK293 GC-A cells, cGMP TR-FRET, EC30 ANP; 0% at EC30 ANP, 100% saturating ANP | activation, % at 10 µM | hit rate 0.14% among 370,000; in the data active means activation above about 40%
An asterisk follows results filed as active.

Screening Cc1c(Nc2c3ccccc3nc3ccccc23)c(=O)n(-c2ccccc2)n1C returned CaV13 ICDI inh 165*, GC-B act -9, Vif imaging 0, N-glyco inh 3, XiGFP reactiv 0 and NPR1 activator -9.
`COc1ccc(NC(=O)Nc2ccc3c(c2)C(=O)N([C@H](C)CO)C[C@@H](C)[C@@H](CN(C)S(=O)(=O)c2cccs2)OCCCC[C@H](C)O3)cc1` gave XiGFP reactiv 0.
For COc1ccc(CN(C)C[C@H]2OCCCC[C@H](C)Oc3ccc(NS(=O)(=O)c4cccs4)cc3C(=O)N([C@@H](C)CO)C[C@@H]2C)cc1 the results were XiGFP reactiv 0.
For CCn1c(O)c(N=NC(=O)CNC(=O)Cc2ccccc2)c2ccccc21 the results were CaV13 ICDI inh -4, GC-B act -3, Vif imaging 15, N-glyco inh 2, XiGFP reactiv 0 and NPR1 activator -4.
`COc1ccc(OC)c(Nc2cc3ccccc3c(=O)[nH]2)c1` gave CaV13 ICDI inh -8, GC-B act -15, Vif imaging -2, N-glyco inh 33*, XiGFP reactiv 0 and NPR1 activator -8.
For CC(=O)c1csc(-c2cccc(-c3nc4ccc(Cl)cn4c3NC3CCCCC3)c2)c1 the results were CaV13 ICDI inh -12, GC-B act 56*, Vif imaging -3, N-glyco inh -10, XiGFP reactiv 0 and NPR1 activator 51*.
Cc1ccc(C)c(OCC(=O)Nc2ccc3c(c2)OCO3)c1 was read as CaV13 ICDI inh -9, GC-B act -4, Vif imaging -6, N-glyco inh -1 and NPR1 activator 0.
Screening CCc1nnc(NC(=O)c2ccc(-c3ccccc3F)o2)s1 returned CaV13 ICDI inh 136*, GC-B act 7, Vif imaging -4, N-glyco inh 1, XiGFP reactiv 0 and NPR1 activator 1.
CCN(CC)C(=O)c1ccc(/C=C/c2c[nH]c3ccccc23)[n+](C)c1 was read as CaV13 ICDI inh -10, GC-B act -6, Vif imaging 3, N-glyco inh 1, XiGFP reactiv 0 and NPR1 activator -13.
Screening CCOC(=O)CSc1nnc(-c2ccc(Cl)cc2Cl)o1 returned CaV13 ICDI inh -4, GC-B act 1, Vif imaging -7, N-glyco inh 0 and NPR1 activator 67*.
`CCOc1ccc(C2Nc3ccc4ccccc4c3-c3c2c(=O)oc2ccccc32)cc1` (stereo not drawn) gave CaV13 ICDI inh -4, GC-B act -7, Vif imaging -2, N-glyco inh 12 and NPR1 activator 0.
Screening O=C(NC1CCCCC1)c1ccc([N+](=O)[O-])o1 returned Vif imaging 25 and N-glyco inh 41*.
For COc1ccc(OC)c(NC(=O)c2cc3ccccc3cc2OC)c1 the results were CaV13 ICDI inh -2, GC-B act -3, Vif imaging 51*, N-glyco inh 0, XiGFP reactiv 0 and NPR1 activator -3.
For O=C(CN1CCOCC1)NCC[C@H]1CC[C@H](NC(=O)Nc2ccc(C(F)(F)F)cc2)[C@@H](CO)O1 the results were XiGFP reactiv 1.
`Cc1c(NC(=O)c2ccc(Cl)c([N+](=O)[O-])c2)cccc1-n1cnnn1` gave CaV13 ICDI inh -6, GC-B act 0, Vif imaging 56*, N-glyco inh -2, XiGFP reactiv 0 and NPR1 activator 2.
`CN(C)CC(=O)N1[C@H](CO)[C@@H](c2ccccc2)C12CN(C(=O)C1CCCC1)C2` gave XiGFP reactiv 0.
Screening COc1ccc(NC(=O)C2(C)Cc3c(-c4ccc(NC(C)=O)cc4)ccnc3O2)cn1 (stereo not drawn) returned CaV13 ICDI inh -5, GC-B act 1, Vif imaging 11, N-glyco inh -1, XiGFP reactiv 1 and NPR1 activator -6.
Screening COc1ccccc1NS(=O)(=O)c1cc(NC(=O)CCNC(C)=O)ccc1C returned CaV13 ICDI inh 151*, GC-B act -1, Vif imaging 1, N-glyco inh 1, XiGFP reactiv 0 and NPR1 activator 0.
Screening CC[C@@]12C(=O)N(c3cccc(F)c3)C(=O)N1[C@H](c1cccc(C)c1)[C@@H]1C(=O)N(Cc3ccccc3)C(=O)[C@@H]12 returned CaV13 ICDI inh -9, GC-B act -17, Vif imaging 1, N-glyco inh 7, XiGFP reactiv 0 and NPR1 activator -8.
CSc1sc(C(=O)O)c(C)c1C(C)=O was read as GC-B act -10, Vif imaging 56*, N-glyco inh 1 and NPR1 activator -2.
CN(C)c1ccc(C(=O)c2ccc(N(C)C)c3ccccc23)cc1 was read as GC-B act 0, Vif imaging 78*, N-glyco inh 10 and NPR1 activator -6.
`COc1cccc(-c2csc(N3CCN(C(=O)Nc4ccc(F)cc4)CC3)n2)c1` gave CaV13 ICDI inh -5, GC-B act 8, Vif imaging -2, N-glyco inh 1 and NPR1 activator 3.
`COc1ccc(/C=C2/C(=O)ON=C2C)cc1Br` gave CaV13 ICDI inh -5, GC-B act 15, Vif imaging -17, N-glyco inh 4, XiGFP reactiv 0 and NPR1 activator 32.
Screening O=C(c1ccccc1)N1CC(=O)N2[C@@H](CO)[C@H](c3ccc(C#Cc4ccccc4)cc3)[C@@H]2C1 returned XiGFP reactiv 0.
O=c1c2ccccc2nc(/C=C/c2ccc([N+](=O)[O-])cc2)n1CCCO was read as CaV13 ICDI inh -10, GC-B act -5, Vif imaging 5, N-glyco inh 1 and NPR1 activator -3.
C/C(=N\NC(=O)CC#N)c1cc2ccc(O)cc2oc1=O was read as CaV13 ICDI inh active, GC-B act -2, Vif imaging -5, N-glyco inh 4, XiGFP reactiv 0 and NPR1 activator 0.
CC(=O)Nc1ccc(S(=O)(=O)NCC(=O)OCC(=O)NC(=O)C2CCCCC2)cc1 was read as CaV13 ICDI inh -6, GC-B act 1, Vif imaging 8, N-glyco inh -2, XiGFP reactiv 0 and NPR1 activator -4.
CN(CC(=O)Nc1cc(S(=O)(=O)N2CCCCCC2)ccc1Cl)Cc1ccc2c(c1)OCO2 was read as CaV13 ICDI inh -4, GC-B act 16, Vif imaging -9, N-glyco inh -7, XiGFP reactiv 0 and NPR1 activator 8.
Screening Cn1nnnc1SCc1ccc(C(=O)Nc2ccc(Br)cc2)cc1 returned GC-B act -6, Vif imaging 81*, N-glyco inh -8 and NPR1 activator 2.
O=C1NC(Cc2ccc(O)cc2)c2nc3cc(F)c(F)cc3c(=O)n2-c2cc3ccccc3cc21 (stereo not drawn) was read as CaV13 ICDI inh -4, GC-B act 38*, Vif imaging -18, N-glyco inh 10, XiGFP reactiv 0 and NPR1 activator -1.
